We go through 34 compounds from ChEMBL document CHEMBL1150250, “New R/S-3,4-dihydro-2,2-dimethyl-6-halo-4-(phenylaminothiocarbonylamino)-2H-1-benzopyrans structurally related to (+/-)-cromakalim as tissue-selective pancreatic beta-cell K(ATP) channel openers” (Bioorg Med Chem, 2008).

The source made the active and inactive calls. No cut-off for these calls is given here.

Experiment [1] in a line: Inhibition of glucose-induced insulin secretion in Wistar rat pancreatic beta islets assessed as residual insulin secretion at 10 uM relative to control. In kind it is functional.
The test system of experiment [2] is Aorta. Description: Myorelaxant activity in potassium depolarized Wistar rat aorta rings assessed as relaxation of KCl-induced contraction. In kind it is functional, tissue-based. The method, boiled down: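 Thoracic aorta rings (3–4 mm) from adult fed Wistar rats were equilibrated for 60 min, then contracted with 30 mM KCl. Drug was added cumulatively up to maximal relaxation or 300 µM, and isometric tension was recorded. Relaxation was expressed as % of the KCl contraction. EC50 (50% inhibition of the KCl plateau) was derived from dose–response curves. Values are mean ± SEM (n).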

Experiment [3] can be described thus: Inhibition of glucose-induced insulin secretion in Wistar rat pancreatic beta islets assessed as residual insulin secretion at 1 uM relative to control. In kind it is functional.
Experiment [4] in a line: Activation of KATP channel assessed as increase in rate of [45Ca] fractional outflow in perfused Wistar rat pancreatic beta islets at 10 uM. The method, boiled down:
(§1)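 Islets from adult fed Wistar rats, in groups of 100, were loaded for 60 min at 37 °C in medium with 16.7 mM glucose plus either 86Rb (0.15–0.25 mmol/L) or 45Ca (0.02–0.04 mmol/L). They were washed three times and then perifused at 1.0 mL/min. Effluent was collected each minute from min 31 to 90. Outflow was expressed as fractional outflow rate (% of instantaneous islet content per min). Insulin in the effluent was measured by radioimmunoassay against a rat insulin standard.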

The nature of experiment [5]: Activation of KATP channel assessed as increase in rate of [86Rb] fractional outflow in perfused Wistar rat pancreatic beta islets at 10 uM. An outline of the steps: as §1
The nature of experiment [6]: Activation of KATP channel assessed as increase in rate of [45Ca] fractional outflow in perfused Wistar rat pancreatic beta islets at 10 uM in absence of extracellular calcium. The method, boiled down:
as §1

Experiment [7] in a line: Activation of KATP channel assessed as reduction of KCl-induced rise in calcium concentration in Wistar rat pancreatic beta islets at 10 uM by calcium fluorimetry. An outline of the steps: (§2)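 Dispersed rat islet cells were cultured for 72 h on coverslips, then loaded with fura-2 AM (2 µmol/L) for 1 h. Cells were perifused in bicarbonate salt medium with 2.8 mM glucose, gassed with O2/CO2. The rise in [Ca2+]i was evoked by 20 mM glucose or by 50 mM KCl, with NaCl lowered to keep osmolarity constant. Drug was 10 µM. Dual-excitation (340/380 nm, emission 510 nm) ratio F340/F380 was recorded in single cells, on different cell populations.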

Experiment [8] in a line: Activation of KATP channel assessed as insulin release in perfused Wistar rat pancreatic beta islets at 10 uM. An outline of the steps:
as §1

Experiment [9] in a line: Inhibition of glucose-induced insulin secretion in Wistar rat pancreatic beta islets assessed as residual insulin secretion relative to control. In kind it is functional. The method, boiled down:
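Groups of 10 islets from adult fed Wistar rats were preincubated for 30 min at 37 °C in bicarbonate salt medium with 2.8 mM glucose and 0.5% albumin, gassed with O2/CO2. They were then incubated for 90 min in the same medium with 16.7 mM glucose plus drug. Insulin was measured by radioimmunoassay and expressed as % of drug-free 16.7 mM glucose control. Values are mean ± SEM (n).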

A short description of experiment [10]: Activation of KATP channel assessed as increase in rate of [86Rb] fractional outflow in perfused Wistar rat pancreatic beta islets in presence of glibenclamide at 10 uM. An outline of the steps:
as §1

A short description of experiment [11]: Activation of KATP channel assessed as reduction of glucose-induced rise in cytosolic calcium concentration in Wistar rat pancreatic beta islets at 10 uM by calcium fluorimetry. An outline of the steps:
as §2

Experiment [12] concerns Aorta. Description: Ratio of IC50 for glucose-induced insulin secretion in Wistar rat pancreatic beta islets to EC50 for myorelaxant activity in Wistar rat aorta rings. In kind it is functional. An outline of the steps: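 Selectivity ratio: the estimated IC50 for inhibition of 16.7 mM glucose-induced insulin release from incubated islets, divided by the EC50 for relaxing 30 mM KCl-contracted rat aortic rings.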

For the compound `CC1(C)CC(NC(=S)Nc2ccccc2)c2cc(Cl)ccc2O1` (centres undefined), the Activity in experiment [1] is on record as 46.6%. Moreover, the EC50 in experiment [2] came out at 11.1 µM.

With `CC1(C)CC(NC(=S)Nc2ccc(Cl)cc2)c2cc(F)ccc2O1` (centres undefined), the Activity in experiment [3] came out at 77.5%; in [1], 10.5%. Besides, the result in experiment [4], in [5], in [8] and in [11] was Active. Further, the result in experiment [6], in experiment [7] and in experiment [10] was inactive. Also, in experiment [2], the EC50 was > 10 µM. Further, the IC50 in experiment [9] is 2.3 µM. Besides, the “Ratio IC50/EC50” value in [12] is on record as <0.23.

For the compound `COc1ccc(NC(=S)NC2CC(C)(C)Oc3ccc(Br)cc32)cc1` (centres undefined), the Activity in experiment [1] was 53.1%. In addition, the EC50 in experiment [2] was > 10 µM.

With `CC1(C)Oc2ccc(C#N)cc2C(N2CCCC2=O)C1O` (racemic) [CROMAKALIM], the Activity is 95.3% in [3] and 94.4% in [1]. The EC50 in experiment [2] amounted to 0.13 µM. For the same compound, the half-maximal inhibitory concentration (IC50) in experiment [9] was > 100 µM. Moreover, the “Ratio IC50/EC50” value in [12] was >770.

For the compound `CC1(C)CC(NC(=S)Nc2ccccc2)c2cc(Br)ccc2O1` (centres undefined), the Activity in experiment [1] turned out to be 32.8%. For the same compound, in experiment [2], the EC50 was 51.5 µM.

Regarding `CC1(C)CC(NC(=S)Nc2ccccc2Cl)c2cc(Br)ccc2O1` (centres undefined), the Activity in [1] was 57.5%. For the same compound, the EC50 in experiment [2] was determined as 6.5 µM.

In the case of `CC1(C)CC(NC(=S)Nc2ccc(Cl)cc2)c2cc(Br)ccc2O1` (centres undefined), the results for the Activity in [3] and in experiment [1] were 75.7% and 12.2%, respectively. Further, the result in [5] and in experiment [11] was Active. In addition, the result in [7] and in experiment [10] was inactive. Further, the EC50 in [2] is > 10 µM. The IC50 in experiment [9] was 2.26 µM. In experiment [12], the “Ratio IC50/EC50” value was <0.22.

Consider `Cc1ccccc1NC(=S)NC1CC(C)(C)Oc2ccc(F)cc21` (centres undefined), for which, in [1], the Activity came out at 69.8%. For the same compound, in [2], the EC50 came out at 11.1 µM.

As to `Cc1cccc(NC(=S)NC2CC(C)(C)Oc3ccc(F)cc32)c1` (centres undefined), in [1], the Activity is recorded as 53.1%. Besides, the EC50 in [2] amounted to 7.3 µM.

With `CC1(C)CC(NC(=S)Nc2cccc(Cl)c2)c2cc(Cl)ccc2O1` (centres undefined), the Activity in [3] was found to be 89.5%; in experiment [1], 16.2%. For the same compound, the concentration giving a half-maximal response (EC50) in experiment [2] is > 10 µM. For the same compound, the IC50 in [9] is 3.12 µM. For the same compound, the “Ratio IC50/EC50” value in experiment [12] is listed as <0.31.

Take `CC1(C)CC(NC(=S)Nc2cccc(Cl)c2)c2cc(Br)ccc2O1` (centres undefined): the Activity in experiment [3] came out at 74.6%; in experiment [1], 23%. Also, the EC50 in experiment [2] was > 10 µM. For the same compound, in experiment [9], the IC50 came to 2.59 µM. Further, the “Ratio IC50/EC50” value in experiment [12] is recorded as <0.25.

Regarding `Cc1cccc(NC(=S)NC2CC(C)(C)Oc3ccc(Br)cc32)c1` (centres undefined), in experiment [1], the Activity is on record as 37.2%. For the same compound, the EC50 in experiment [2] is > 30 µM.

Turning to `COc1cccc(NC(=S)NC2CC(C)(C)Oc3ccc(Br)cc32)c1` (centres undefined), in experiment [1], the Activity is on record as 36.6%. The EC50 in [2] was > 10 µM.

As for `Cc1ccc(NC(=S)NC2CC(C)(C)Oc3ccc(Br)cc32)cc1` (centres undefined), the Activity in [1] is listed as 52.2%. Besides, the EC50 in experiment [2] was > 30 µM.

Turning to `CC1(C)CC(NC(=S)Nc2ccccc2)c2cc(F)ccc2O1` (centres undefined), the Activity in [1] is recorded as 63.2%. For the same compound, in experiment [2], the concentration for a half-maximal effect (EC50) came out at 7.6 µM.

As to `COc1ccccc1NC(=S)NC1CC(C)(C)Oc2ccc(Br)cc21` (centres undefined), the Activity in experiment [1] was 65.1%. The EC50 in experiment [2] is > 10 µM.

Consider `COc1cccc(NC(=S)NC2CC(C)(C)Oc3ccc(Cl)cc32)c1` (centres undefined), for which the Activity in experiment [1] amounted to 34.3%. For the same compound, the EC50 in experiment [2] amounted to 2.9 µM.

Turning to `Cc1ccccc1NC(=S)NC1CC(C)(C)Oc2ccc(Cl)cc21` (centres undefined), the Activity in experiment [1] is 69%. Moreover, the EC50 in experiment [2] was > 30 µM.

As to `COc1ccccc1NC(=S)NC1CC(C)(C)Oc2ccc(F)cc21` (centres undefined), the Activity in [1] is recorded as 82.9%. Also, in [2], the EC50 is > 10 µM.

With `CC1(C)CC(NC(=S)Nc2ccccc2Cl)c2cc(F)ccc2O1` (centres undefined), the Activity in experiment [1] was found to be 81.3%. Also, the EC50 in experiment [2] stood at 24.4 µM.

With `Cc1ccc(NC(=S)NC2CC(C)(C)Oc3ccc(Cl)cc32)cc1` (centres undefined), in [1], the Activity came to 32.8%. The EC50 in [2] is > 30 µM.

Regarding `CC(C)NC1=NS(=O)(=O)c2cc(Cl)ccc2N1`, the results for the Activity in experiment [3] and in experiment [1] were 36.2% and 4.9%, respectively. Further, the concentration giving a half-maximal response (EC50) in [2] was determined as 36.3 µM. In addition, in [9], the IC50 stood at 0.73 µM. Further, the “Ratio IC50/EC50” value in experiment [12] amounted to 0.02.

`CC1(C)CC(NC(=S)Nc2ccc(Cl)cc2)c2cc(Cl)ccc2O1` (centres undefined): the Activity in experiment [3] is on record as 87.9%; in [1], 8.9%. In addition, in experiment [2], the concentration giving a half-maximal response (EC50) is > 10 µM. The IC50 in [9] amounted to 2.75 µM. In addition, in experiment [12], the “Ratio IC50/EC50” value is recorded as <0.27.

As to `COc1ccccc1NC(=S)NC1CC(C)(C)Oc2ccc(Cl)cc21` (centres undefined), the Activity in [1] is 76.8%. Also, the concentration for a half-maximal effect (EC50) in [2] came out at 5.5 µM.

Consider `CC1(C)CC(NC(=S)Nc2ccccc2Cl)c2cc(Cl)ccc2O1` (centres undefined), for which the Activity in experiment [1] is on record as 68.2%. The EC50 in experiment [2] worked out at 3.2 µM.

Regarding `COc1ccc(NC(=S)NC2CC(C)(C)Oc3ccc(F)cc32)cc1` (centres undefined), in experiment [1], the Activity stood at 73.8%. Moreover, in experiment [2], the EC50 was determined as 21.6 µM.

Take `Cc1cccc(NC(=S)NC2CC(C)(C)Oc3ccc(Cl)cc32)c1` (centres undefined): the Activity in experiment [1] was determined as 43%. In addition, in [2], the concentration giving a half-maximal response (EC50) came to 137 µM.

As for `Cc1ccc(NC(=S)NC2CC(C)(C)Oc3ccc(F)cc32)cc1` (centres undefined), the Activity in experiment [1] was 60.2%. Moreover, in experiment [2], the EC50 was > 30 µM.

For `COc1ccc(NC(=S)NC2CC(C)(C)Oc3ccc(Cl)cc32)cc1` (centres undefined), the Activity in experiment [1] is reported as 50.4%. Moreover, the EC50 in experiment [2] was 12.7 µM.

With `CC1=Nc2ccc(Cl)cc2S(=O)(=O)N1` [DIAZOXIDE], the Activity in experiment [3] is on record as 87.5%; in experiment [1], 73.9%. Besides, the “Ratio IC50/EC50” value in experiment [12] worked out at 1.01.

As for `CC1(C)CC(NC(=S)Nc2cccc(Cl)c2)c2cc(F)ccc2O1` (centres undefined), the Activity in experiment [3] came out at 90.2%; in experiment [1], 18%. The EC50 in experiment [2] is > 10 µM. Besides, the 50% inhibitory concentration (IC50) in experiment [9] was determined as 3.25 µM. Moreover, the “Ratio IC50/EC50” value in experiment [12] is <0.32.

In the case of `Cc1ccccc1NC(=S)NC1CC(C)(C)Oc2ccc(Br)cc21` (centres undefined), in experiment [1], the Activity worked out at 57%. For the same compound, the half-maximal effective concentration (EC50) in [2] is > 30 µM.

Consider `CC(N/C(=N\C#N)Nc1ccncc1)C(C)(C)C` (racemic) [PINACIDIL ANHYDROUS], for which, in experiment [2], the EC50 came out at 0.35 µM. In experiment [9], the IC50 is > 100 µM.

On to `COc1cccc(NC(=S)NC2CC(C)(C)Oc3ccc(F)cc32)c1` (centres undefined), for which the Activity in [1] is on record as 52%. Also, the EC50 in [2] worked out at 6.2 µM.

By EC50 is commonly meant the concentration needed to bring the measured effect to its halfway point. One may read the IC50 as the concentration that inhibits the measured activity by half.
